Laboratory results taken from ChEMBL document CHEMBL3352816, “Synthesis and antiproliferative activity of imidazo[2,1-b][1,3,4]thiadiazole derivatives” (Bioorg Med Chem Lett, 2014).
Activity calls are given as the source filed them. The rule behind the calls is not given here.

What was measured:
[1] = Growth inhibition of human Leukemia cells; type: functional; settings: Leukemia cell
NALM-6 = experiment: Cytotoxicity against human NALM6 cells assessed as reduction in cell viability after 24 to 72 hrs by trypan blue exclusion assay; type: functional, cell-based
In short: (§1)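 Reh, K562 and Nalm6 leukemic cells were treated with 10, 50, 100 and 250 µM or with 0.1, 0.5, 1, 5 and 10 µM (compounds dissolved in DMSO). Viability was scored by trypan blue after 24, 48 and 72 h. DMSO-treated cells served as vehicle control.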

REH [2] = experiment: Cell cycle arrest in human REH cells assessed as reduction of cells in G2/M phase after 48 hrs using propidium iodide by FACS analysis; type: functional, cell-based
In short: (§2)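 Reh and Nalm6 cells exposed 48 h to 0.1, 0.5, 1 and 5 µM, harvested, stained with propidium iodide and analysed by flow cytometry. Gated fractions were sub G1, G1, S and G2. DMSO-treated cells served as vehicle control. Three independent experiments for Reh and two for Nalm6.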

[3] = Growth inhibition of human Renal cancer cells; type: functional; settings: Cancer cell lines
REH [4] = experiment: Cytotoxicity against human REH cells assessed as reduction in cell viability at 0.1 to 10 uM by trypan blue exclusion assay; type: functional, cell-based; settings: TDE = time-dependent effect; in short: as §1
K562 [5] = experiment: Cytotoxicity against human K562 cells assessed as reduction in cell viability at 0.1 to 10 uM by trypan blue exclusion assay; type: functional, cell-based; settings: TDE = time-dependent effect; in short: as §1
K562 [6] = experiment: Cytotoxicity against human K562 cells assessed as reduction in cell viability after 24 to 72 hrs by trypan blue exclusion assay; type: functional, cell-based; in short: as §1
[7] = Cell cycle arrest in human NALM6 cells assessed as reduction of cells in G1 phase after 48 hrs using propidium iodide by FACS analysis; type: functional, cell-based; settings: NALM-6; in short: as §2
REH [8] = experiment: Induction of apoptosis in human REH cells assessed as caspase 8 cleavage after 48 hrs by Western blot analysis; type: functional, cell-based
In short: (§3)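 Reh cell lysates were prepared after 48 h treatment at 500 nM and 1 µM, with DMSO-treated cells as control. Western blotting used primary antibodies against KU70, PARP1, caspase 3, BID, caspase 9, FAS and caspase 8, with tubulin also probed.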

REH [9] = experiment: Induction of apoptosis in human REH cells assessed as viable cells at 1 uM after 48 hrs using annexin-v-FITC/propidium iodide by FACS analysis (reference value: 88.41 %); type: functional; settings: read-out: Activity
REH [10] = experiment: Induction of apoptosis in human REH cells assessed as induction of ROS production at 1 uM after 30 mins by flow cytometric analysis (reference value: 0.09 %); type: functional
REH [11] = experiment: Induction of apoptosis in human REH cells assessed as caspase 3 cleavage after 48 hrs by Western blot analysis; type: functional, cell-based; in short: as §3
[12] = Cell cycle arrest in human NALM6 cells assessed as accumulation at subG1 phase after 48 hrs using propidium iodide by FACS analysis; type: functional, cell-based; settings: NALM-6; in short: as §2
REH [13] = experiment: Induction of apoptosis in human REH cells assessed as induction of ROS production at 1 uM after 10 mins by flow cytometric analysis (reference value: 0.33 %); type: functional
HEK293 = experiment: Cytotoxicity against HEK293 cells assessed as reduction in cell viability at 3 uM after 24 to 72 hrs by trypan blue exclusion assay; type: cell-based; settings: human, hek293, 3 µM
REH [14] = experiment: Cell cycle arrest in human REH cells assessed as accumulation at subG1 phase after 48 hrs using propidium iodide by FACS analysis; type: functional, cell-based; in short: as §2

Compound: O=Cc1c(-c2ccc(Br)cc2)nc2sc(Cc3ccccc3)nn12
- GI50 [1]: 1.41 µM
- TGI [1]: 13.5 µM
- Activity (NALM-6): Dose-dependent effect
- Activity (REH [2]): Dose-dependent effect
- GI50 [3]: 3.2 µM
- LC50 [3]: 93.3 µM
- TGI [3]: 20 µM
- Activity (REH [4]): tde
- Activity (K562 [5]): tde
- Activity (K562 [6]): Dose-dependent effect
- Activity [7]: Dose-dependent effect
- Activity (REH [8]): Active
- viability at 1 µM (REH [9]): 5.23%
- Activity (REH [10]): 0.06%
- Activity (REH [11]): Dose-dependent effect
- Activity [12]: Dose-dependent effect
- Activity (REH [13]): 0.28%
- Activity (HEK293): Non-toxic
- Activity (REH [14]): Dose-dependent effect
